Measured values as given in ChEMBL document CHEMBL1221219, “Selective blockade of 2-arachidonoylglycerol hydrolysis produces cannabinoid behavioral effects” (Nat Chem Biol, 2009).
Active and inactive are the calls of the source. No cut-off for these calls is given here.

Assays:
Mus musculus [1] = assay: Inhibition of PREPL in C57B1/6J mouse brain membrane at 16 mg/kg, ip after 4 hrs by competitive activity-based protein profiling-MudPIT method; type: functional, organism-based; set-up: dose 16 mg/kg
Outline: (§1)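 After i.p. dosing in 4:1 PEG300:Tween80, male C57Bl/6J mice were killed at 4 h. Brain membrane proteomes from treated and vehicle mice were labelled with FP-biotin. Labelled proteins were enriched on avidin, digested on-bead with trypsin and analysed by multidimensional LC-MS. Proteins were identified by SEQUEST, and dosed samples were compared with vehicle.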

Mus musculus [2] = assay: Induction of hypomotility in CB1 receptor deficient C57B1/6J mouse at 16 mg/kg, ip; type: functional, organism-based; set-up: dose 16 mg/kg
Outline: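 Male C57Bl/6J mice, 6-8 weeks, 20-26 g, given 16 mg kg^-1 i.p. in 4:1 v/v PEG300:Tween80 at 4 μl g^-1; vehicle controls received PEG300:Tween80 alone. Cannabinoid effects were scored in the tetrad test.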

Mus musculus [3] = assay: Inhibition of DPP9 in C57B1/6J mouse brain membrane at 16 mg/kg, ip after 4 hrs by competitive activity-based protein profiling-MudPIT method; type: functional, organism-based; set-up: dose 16 mg/kg
Outline: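 Mice were dosed 16 mg kg^-1 i.p. or vehicle and killed at 4 h. Brain membrane proteomes were labelled with FP-biotin, avidin-enriched, trypsin-digested on bead, analysed by multidimensional LC-MS and identified by SEQUEST.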

Mus musculus [4] = assay: Inhibition of NTE in C57B1/6J mouse brain membrane at 16 mg/kg, ip after 4 hrs by competitive activity-based protein profiling-MudPIT method; type: functional, organism-based; set-up: dose 16 mg/kg; outline: as §1
Mus musculus [5] = assay: Inhibition of PLA2G7 in C57B1/6J mouse brain membrane at 16 mg/kg, ip after 4 hrs by competitive activity-based protein profiling-MudPIT method; type: functional, organism-based; set-up: dose 16 mg/kg; outline: as §1
[6] = molecular target: T1, Diacylglycerol lipase-alpha (Homo sapiens) (UniProt Q9Y4D2); assay: Inhibition of recombinant DAGLalpha expressed in HEK293 cells assessed as hydrolysis of 1-stearoyl-2-arachidonoyl-glycerol to 2-AG at 10 uM after 30 mins by LC-MS method; type: cell-based
T1 sequence (whole entry): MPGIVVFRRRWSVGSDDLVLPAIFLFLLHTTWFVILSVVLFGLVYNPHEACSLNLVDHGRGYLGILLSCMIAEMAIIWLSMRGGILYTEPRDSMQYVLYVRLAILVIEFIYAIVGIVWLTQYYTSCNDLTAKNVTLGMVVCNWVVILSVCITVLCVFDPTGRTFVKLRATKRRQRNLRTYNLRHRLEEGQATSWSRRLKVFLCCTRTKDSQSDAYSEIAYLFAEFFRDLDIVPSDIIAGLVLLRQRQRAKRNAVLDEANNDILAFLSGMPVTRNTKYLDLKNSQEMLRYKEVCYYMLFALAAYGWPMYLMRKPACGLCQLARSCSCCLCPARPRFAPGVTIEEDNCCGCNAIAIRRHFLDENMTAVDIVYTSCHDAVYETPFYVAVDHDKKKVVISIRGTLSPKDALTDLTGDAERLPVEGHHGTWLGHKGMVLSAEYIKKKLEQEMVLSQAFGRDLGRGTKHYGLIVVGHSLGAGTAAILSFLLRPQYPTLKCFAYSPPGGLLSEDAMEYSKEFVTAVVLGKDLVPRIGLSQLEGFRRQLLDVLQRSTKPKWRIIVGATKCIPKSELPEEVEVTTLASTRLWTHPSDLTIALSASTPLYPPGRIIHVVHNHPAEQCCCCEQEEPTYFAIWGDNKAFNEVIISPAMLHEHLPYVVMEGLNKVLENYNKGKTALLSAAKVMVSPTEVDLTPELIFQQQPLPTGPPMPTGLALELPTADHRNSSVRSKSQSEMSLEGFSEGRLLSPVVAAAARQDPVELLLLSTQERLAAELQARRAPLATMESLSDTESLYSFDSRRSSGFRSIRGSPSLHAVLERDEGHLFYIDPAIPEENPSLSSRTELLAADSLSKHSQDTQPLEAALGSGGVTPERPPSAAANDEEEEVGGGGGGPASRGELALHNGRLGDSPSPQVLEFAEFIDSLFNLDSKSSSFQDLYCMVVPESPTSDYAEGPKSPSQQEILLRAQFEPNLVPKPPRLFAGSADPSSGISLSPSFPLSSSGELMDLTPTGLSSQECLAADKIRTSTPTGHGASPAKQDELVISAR

Mus musculus [7] = assay: Change in 2-AG levels in intraperitoneally dosed C57B1/6J mouse brain by LC-MS; type: functional, organism-based
Outline: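 Male C57Bl/6J mice given 4, 8, 16 or 40 mg kg^-1 i.p. in 4:1 PEG300:Tween80 at 4 μl g^-1, or vehicle, and killed after 4 h. Whole-brain lipids were quantified by LC-MS.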

[8] = molecular target: T1, Diacylglycerol lipase-alpha (Homo sapiens); assay: Inhibition of recombinant DAGLalpha expressed in HEK293 cells assessed as hydrolysis of 1-stearoyl-2-arachidonoyl-glycerol to 2-AG at 25 uM after 30 mins by LC-MS method; type: cell-based
Mus musculus [9] = assay: Inhibition of MAGL in C57B1/6J mouse brain membrane at 16 mg/kg, ip after 4 hrs by competitive activity-based protein profiling-MudPIT method; type: functional, organism-based; set-up: dose 16 mg/kg; outline: as §1
[10] = molecular target: T2, Diacylglycerol lipase-beta (Homo sapiens) (UniProt Q8NCG7); assay: Inhibition of recombinant DAGLbeta expressed in HEK293 cells assessed as hydrolysis of 1-stearoyl-2-arachidonoyl-glycerol to 2-AG at 10 uM after 30 mins by LC-MS method; type: cell-based
T2 sequence (whole entry): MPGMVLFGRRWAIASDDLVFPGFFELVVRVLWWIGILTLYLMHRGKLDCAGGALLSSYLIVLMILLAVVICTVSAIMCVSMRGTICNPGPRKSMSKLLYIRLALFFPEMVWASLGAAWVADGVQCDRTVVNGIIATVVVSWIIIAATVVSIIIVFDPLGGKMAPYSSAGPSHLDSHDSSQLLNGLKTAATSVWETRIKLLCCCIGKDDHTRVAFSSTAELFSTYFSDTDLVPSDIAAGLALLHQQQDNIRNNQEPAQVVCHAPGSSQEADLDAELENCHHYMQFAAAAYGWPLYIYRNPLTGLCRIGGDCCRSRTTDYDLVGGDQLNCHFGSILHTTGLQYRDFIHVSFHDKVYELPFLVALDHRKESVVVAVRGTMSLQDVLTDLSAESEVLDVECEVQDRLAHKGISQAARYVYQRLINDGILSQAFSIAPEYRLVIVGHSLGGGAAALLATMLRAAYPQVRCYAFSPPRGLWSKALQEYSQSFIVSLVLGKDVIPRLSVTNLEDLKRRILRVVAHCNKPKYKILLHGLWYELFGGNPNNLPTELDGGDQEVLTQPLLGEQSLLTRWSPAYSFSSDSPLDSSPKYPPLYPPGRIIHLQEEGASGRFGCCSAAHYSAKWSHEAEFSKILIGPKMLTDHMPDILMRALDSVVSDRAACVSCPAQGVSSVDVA

Mus musculus [11] = assay: Inhibition of MAGL in C57B1/6 mouse nucleus accumbens assessed as increase in interstitial level of 2-AG at 10 mg/kg, ip by following neuronal depolarization by microdialysis; type: functional, organism-based; set-up: dose 10 mg/kg
Outline: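 Male C57Bl/6 mice received 10 mg kg^-1 i.p. 1 h before neuronal depolarization. 2-AG and AEA were sampled by in vivo microdialysis from the nucleus accumbens.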

SMILES: O=C(Oc1ccc([N+](=O)[O-])cc1)N1CCC(C(O)(c2ccc3c(c2)OCO3)c2ccc3c(c2)OCO3)CC1
- inhibition (Mus musculus [1]): inactive
- Activity (Mus musculus [2]): inactive
- inhibition (Mus musculus [3]): inactive
- inhibition (Mus musculus [4]): inactive
- inhibition (Mus musculus [5]): inactive
- inhibition [6]: inactive
- Activity (Mus musculus [7]): inactive
- inhibition [8]: inactive
- inhibition (Mus musculus [9]): Active
- inhibition [10]: inactive
- inhibition (Mus musculus [11]): Active
